In brackets after ≈: the same amount, converted by molar mass. Activity calls are given as the source filed them. The calls are words filed in the database; no cut-off is given here.
Experiments:
[1] = test system: Mycolicibacterium smegmatis; test: Antimicrobial activity against Mycobacterium smegmatis expressing EmbC M286V mutant gene after 48 hrs by agar proportion method; format: functional
[2] = test system: Mycolicibacterium smegmatis; test: Antimicrobial activity against Mycobacterium smegmatis expressing EmbC M286L mutant gene after 48 hrs by agar proportion method; format: functional
[3] = test system: Mycolicibacterium smegmatis; test: Antimicrobial activity against Mycobacterium smegmatis expressing EmbC D280G mutant gene after 48 hrs by agar proportion method; format: functional
[4] = test system: Mycolicibacterium smegmatis; test: Antimicrobial activity against Mycobacterium smegmatis expressing EmbC D280G mutant gene at 32 ug/ml after 48 hrs; format: functional, organism-based
[5] = test system: Mycolicibacterium smegmatis; test: Antimicrobial activity against Mycobacterium smegmatis expressing EmbC M286L mutant gene at 32 ug/ml after 48 hrs; format: functional, organism-based
[6] = test system: Mycobacterium tuberculosis; test: Antimicrobial activity against Mycobacterium tuberculosis embA gene after 48 hrs by agar proportion method; format: functional
[7] = test system: Mycolicibacterium smegmatis; test: Antimicrobial activity against Mycobacterium smegmatis expressing EmbC gene after 48 hrs by agar proportion method; format: functional, organism-based
[8] = test system: Mycobacterium tuberculosis; test: Antimicrobial activity against Mycobacterium tuberculosis expressing EmbC gene after 48 hrs by agar proportion method; format: functional
[9] = test system: Mycolicibacterium smegmatis; test: Antimicrobial activity against Mycobacterium smegmatis expressing EmbC M286I mutant gene at 32 ug/ml; format: functional, organism-based
[10] = test system: Mycobacterium tuberculosis; test: Inhibition of Mycobacterium tuberculosis EmbC assessed as effect on LAM production at 1 ug/ml after 2 hrs by immunoblotting
Summary of the method: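 M. tuberculosis grown in 7H9 plus 10% OADC with hygromycin 100 µg/ml, kanamycin 20 µg/ml and EMB 0 to 128 µg/ml for 14 days. Cells extracted in phenol-water (1:1) at 80°C for 2 h, then chloroform added. Aqueous phase run on denaturing, nonreducing acrylamide gels with periodic acid-Schiff staining or CS-35 anti-LAM immunoblot.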

[11] = test system: Mycolicibacterium smegmatis; test: Antimicrobial activity against Mycobacterium smegmatis expressing EmbC M286V mutant gene at 32 ug/ml after 48 hrs; format: functional, organism-based
[12] = test system: T1, Probable arabinosyltransferase A (Mycobacterium smegmatis (strain ATCC 700084 / mc(2)155)), A0R612 [D280G]; test: Inhibition of Mycobacterium smegmatis EmbC D280G mutant assessed as effect on LAM production at 32ug/ml after 2 hrs by immunoblotting; conditions: Mycolicibacterium smegmatis
T1 sequence (whole entry): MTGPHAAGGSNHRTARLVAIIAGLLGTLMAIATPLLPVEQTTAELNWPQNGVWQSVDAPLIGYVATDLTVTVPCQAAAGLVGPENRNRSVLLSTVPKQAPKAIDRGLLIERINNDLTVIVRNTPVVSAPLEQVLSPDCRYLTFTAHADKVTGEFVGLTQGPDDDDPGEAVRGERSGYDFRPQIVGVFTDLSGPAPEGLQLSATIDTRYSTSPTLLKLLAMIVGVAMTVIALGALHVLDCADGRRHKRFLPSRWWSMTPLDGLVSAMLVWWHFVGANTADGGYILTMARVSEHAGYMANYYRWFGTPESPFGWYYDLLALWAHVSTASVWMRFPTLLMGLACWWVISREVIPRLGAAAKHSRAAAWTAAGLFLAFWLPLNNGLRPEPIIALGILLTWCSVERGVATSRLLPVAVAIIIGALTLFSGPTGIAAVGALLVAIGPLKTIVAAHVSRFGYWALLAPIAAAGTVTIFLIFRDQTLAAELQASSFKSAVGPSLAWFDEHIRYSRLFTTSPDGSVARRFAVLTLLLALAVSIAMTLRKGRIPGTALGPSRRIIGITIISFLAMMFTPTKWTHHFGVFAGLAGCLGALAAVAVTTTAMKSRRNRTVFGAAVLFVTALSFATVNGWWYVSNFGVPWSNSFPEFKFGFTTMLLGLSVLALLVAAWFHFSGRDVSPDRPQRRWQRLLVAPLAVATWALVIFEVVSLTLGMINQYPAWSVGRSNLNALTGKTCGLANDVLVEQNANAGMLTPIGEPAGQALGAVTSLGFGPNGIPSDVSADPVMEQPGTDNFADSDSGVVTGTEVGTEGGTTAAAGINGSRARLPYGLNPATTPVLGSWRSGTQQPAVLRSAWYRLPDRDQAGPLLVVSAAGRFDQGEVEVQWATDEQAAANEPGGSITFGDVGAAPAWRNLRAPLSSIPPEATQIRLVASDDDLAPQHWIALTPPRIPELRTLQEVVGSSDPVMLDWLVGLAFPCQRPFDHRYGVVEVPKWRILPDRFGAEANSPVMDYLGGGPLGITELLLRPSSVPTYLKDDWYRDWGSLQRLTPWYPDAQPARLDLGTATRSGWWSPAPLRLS

[13] = test system: Mycobacterium tuberculosis; test: Antimicrobial activity against Mycobacterium tuberculosis expressing EmbC gene after 48 hrs; format: functional
[14] = test system: Mycolicibacterium smegmatis; test: Antimicrobial activity against Mycobacterium smegmatis expressing EmbC M286I mutant gene after 48 hrs by agar proportion method; format: functional

CC[C@@H](CO)NCCN[C@@H](CC)CO [ETHAMBUTOL]
MIC [1]: 32 µg/mL (≈ 157 µM) | MIC [2]: 64 µg/mL (≈ 313 µM) | MIC [3]: 64 µg/mL (≈ 313 µM) | Activity [4]: inactive | Activity [5]: inactive | MIC [6]: 3 µg/mL (≈ 14.7 µM) | MIC [7]: inactive | MIC90 [8]: 1 µg/mL (≈ 4.89 µM) | Activity [9]: inactive | inhibition [10]: Active | Activity [11]: inactive | inhibition [12]: Active | MIC [13]: 3 µg/mL (≈ 14.7 µM) | MIC [14]: 32 µg/mL (≈ 157 µM)

Reference: ChEMBL document CHEMBL1649213, “The arabinosyltransferase EmbC is inhibited by ethambutol in Mycobacterium tuberculosis” (2009)
